Activity calls are given as the source filed them. No cut-off for these calls is given here.
Experiments:
[1] = biological target: T1, Bromodomain-containing protein 4 (Homo sapiens, UniProt O60885); assay: Inhibition of BRD4 (unknown origin) expressed in human H1299 cells co-expressing HPV16-LCR/E2 after 24 hrs by Bright Glo-luciferase reporter gene assay; assay type: cell-based
In short: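 Target-engagement reporter in an H1299-derived line carrying a stably integrated E2 expression cassette and an HPV-LCR-driven luciferase reporter. The read-out is BRD4-dependent E2-mediated transcriptional repression. EC50 is the mean of two measurements.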

[2] = biological target: T1, Bromodomain-containing protein 4; assay: Binding affinity to His-tagged BRD4 BD1-BD2 (K57 to K550 residues) (unknown origin) after 1 hr by Alexa-647-conjugated probe based TR-FRET assay
Liver = assay: Unbound intrinsic clearance in mouse liver microsomes; assay type: ADME, microsome
[3] = Permeability of the compound; assay type: physicochemical; details: not told; read-out: permeability
[4] = biological target: T1, Bromodomain-containing protein 4; assay: Binding affinity to Ile,Leu,Val,Met-[13C-methyl]-labelled BRD4 BD2 (352 to 457 residues) (unknown origin) expressed in Escherichia coli BL21 (DE3) by NMR method
MX1 = assay: Antiproliferative activity against human MX1 cells incubated over 72 hrs by Cell Titre Glo luminescence assay; assay type: functional, cell-based; details: MX1, 72 h
In short: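 Triple-negative breast cancer line MX-1 grown 3 days with compound. Proliferation read with the CellTiter-Glo kit. EC50 is the mean of two measurements.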

[5] = Half life in mouse at 3 mg/kg, iv; assay type: ADME, organism-based; details: in vivo
[6] = Oral bioavailability in mouse at 10 mg/kg; assay type: ADME, organism-based; details: in vivo
Mus musculus = assay: Unbound AUC in mouse at 10 mg/kg, po; assay type: ADME, organism-based; details: in vivo

Row | Compound | EC50 [1] | Ki [2] | other results
1 | Cc1[nH]c(-c2ccccc2Oc2ccccc2)c2cn[nH]c(=O)c12 | 220 nM | 37 nM | 
2 | Cn1cc(-c2cc(CS(C)(=O)=O)ccc2Oc2ccc(F)cc2F)c2cc[nH]c(=O)c21 | 40 nM | 11 nM | CL free (Liver): 24 L/h/kg; Papp [3]: 40 ×10⁻⁶ cm/s
3 | CC(=O)c1cc(-c2ccccc2N)[nH]c1C |  | 21000 nM | Activity [4]: Active
4 | COC(=O)C[C@@H]1N=C(c2ccc(Cl)cc2)c2c(sc(C)c2C)-n2c(C)nnc21 |  | 17 nM | 
5 | Cc1[nH]c(-c2cc(NS(C)(=O)=O)ccc2Oc2ccc(F)cc2F)c2cn[nH]c(=O)c12 | 280 nM | 16 nM | CL free (Liver): > 15 L/h/kg; Papp [3]: 6.1 ×10⁻⁶ cm/s; EC50 (MX1): 92 nM
6 | Cc1[nH]c(-c2ccccc2Oc2ccccc2)c2cc[nH]c(=O)c12 | 700 nM | 450 nM | 
7 | Cc1[nH]c(-c2ccccc2Oc2ccc(Cl)cc2)cc1C(N)=O | 280 nM | 410 nM | 
8 | Cc1[nH]c(-c2cc(NS(C)(=O)=O)ccc2Oc2ccc(F)cc2F)c2c1C(=O)CCC2 | 75 nM | 97 nM | 
9 | Cc1[nH]c(-c2cc(NS(C)(=O)=O)ccc2Oc2ccccc2)cc1C(N)=O | 1400 nM | 280 nM | 
10 | Cc1[nH]c(-c2ccccc2N)c2c1C(=O)CCC2 | 7100 nM | 9500 nM | 
11 | CCNC(=O)c1ccc(Oc2ccccc2)c(-c2[nH]c(C)c3c2CCCC3=O)c1 | 1400 nM | 250 nM | EC50 (MX1): 1400 nM
12 | Cc1[nH]c(-c2cc(NS(C)(=O)=O)ccc2Oc2ccccc2)c2c1C(=O)NCC2 | 120 nM | 41 nM | 
13 | Cc1[nH]c(-c2cc(N)ccc2Oc2ccccc2)c2c1C(=O)CCC2 | 300 nM | 210 nM | EC50 (MX1): 230 nM
14 | Cc1[nH]c(-c2cc(NS(C)(=O)=O)ccc2Oc2ccc(F)cc2F)cc1C(N)=O | 2300 nM | 370 nM | 
15 | Cc1[nH]c(-c2cc(N)ccc2Oc2ccccc2)cc1C(N)=O | 880 nM | 420 nM | 
16 | Cc1[nH]c(-c2ccccc2N)cc1C(N)=O | > 10000 nM | 22000 nM | EC50 (MX1): > 10000 nM
17 | Cc1[nH]c(-c2cc(S(C)(=O)=O)ccc2Oc2ccc(F)cc2F)c2cn[nH]c(=O)c12 | 750 nM | 77 nM | CL free (Liver): 37 L/h/kg; Papp [3]: 12 ×10⁻⁶ cm/s; EC50 (MX1): 390 nM
18 | CCS(=O)(=O)Nc1ccc(Oc2ccc(F)cc2)c(-c2cn(C)c3c(=O)[nH]ccc23)c1 | 47 nM | 5.5 nM | half-life [5]: 336 min; bioavailability [6]: 33%; fAUC (Mus musculus): 0.06 µM·h
19 | Cc1[nH]c(-c2ccccc2Oc2ccccc2)c2c1C(=O)CCC2 | 280 nM | 440 nM | 

Row | Compound | EC50 [1] | Ki [2] | other results
20 | CCS(=O)(=O)Nc1ccc(Oc2ccccc2)c(-c2[nH]c(C)c3c(=O)[nH]ncc23)c1 | 75 nM | 10 nM | CL free (Liver): 48 L/h/kg; Papp [3]: 9.5 ×10⁻⁶ cm/s; EC50 (MX1): 52 nM
21 | Cn1cc(-c2cc(S(C)(=O)=O)ccc2Oc2ccccc2)c2cc[nH]c(=O)c21 | 91 nM | 17 nM | 
22 | Cc1[nH]c(-c2cc(NS(C)(=O)=O)ccc2Oc2ccccc2)c2nc[nH]c(=O)c12 | 410 nM | 150 nM | 
23 | Cn1cc(-c2ccccc2Oc2ccccc2)c2cc[nH]c(=O)c21 | 1100 nM | 120 nM | CL free (Liver): 6400 L/h/kg; Papp [3]: 13 ×10⁻⁶ cm/s; EC50 (MX1): 580 nM
24 | CCS(=O)(=O)Nc1ccc(Oc2ccc(F)cc2F)c(-c2cn(C)c3c(=O)[nH]ccc23)c1 |  | 11 nM | 
25 | COC(=O)c1ccc(Oc2ccccc2)c(-c2[nH]c(C)c3c2CCCC3=O)c1 | 2000 nM | 91 nM | 
26 | Cc1[nH]c(-c2cc(S(C)(=O)=O)ccc2Oc2ccc(F)cc2F)cc1C(N)=O | 4500 nM | 2200 nM | CL free (Liver): 6 L/h/kg; EC50 (MX1): 3200 nM
27 | Cc1[nH]c(-c2ccccc2)cc1C(N)=O |  | 12000 nM | 
28 | Cc1[nH]c(-c2cc(NS(C)(=O)=O)ccc2Oc2ccc(F)cc2F)c2c1C(=O)NCC2 | 420 nM | 84 nM | 
29 | Cc1[nH]c(-c2ccccc2Oc2ccccc2)cc1C(N)=O | 450 nM | 270 nM | 
30 | Cc1[nH]c(-c2ccccc2Nc2ccccc2)cc1C(N)=O | 2800 nM | 450 nM | 
31 | Cc1[nH]c(-c2ccccc2Oc2ccccc2)c2nc[nH]c(=O)c12 | 1600 nM | 1100 nM | CL free (Liver): > 370 L/h/kg; Papp [3]: 100 ×10⁻⁶ cm/s; EC50 (MX1): 1200 nM
32 | CCOC(=O)c1[nH]c(C)c2c1CCCC2=O |  | 25000 nM | Activity [4]: Active
33 | Cc1[nH]c(-c2cc(S(C)(=O)=O)ccc2Oc2ccc(F)cc2F)c2c1C(=O)CCC2 | 1400 nM | 460 nM | CL free (Liver): 84 L/h/kg; EC50 (MX1): 570 nM
34 | Cc1[nH]c(-c2ccccc2Oc2ccccc2)c2c1C(=O)NCC2 | 280 nM | 340 nM | 
35 | Cc1[nH]c(-c2c(N)cccc2Oc2ccccc2)cc1C(N)=O | 2100 nM | 1600 nM | 
36 | Cn1cc(-c2cc(NS(C)(=O)=O)ccc2Oc2ccc(F)cc2F)c2cc[nH]c(=O)c21 | 46 nM | 17 nM | 
37 | Cc1[nH]c(-c2cc(NS(C)(=O)=O)ccc2Oc2ccccc2)c2cn[nH]c(=O)c12 | 180 nM | 30 nM | 
